Runt-SMMHC FRET: Runt domain-CBFb-SMMHC interaction inhibition. inhibition, % at 20 µM. hit rate 0.74% among 220,000. Cerulean-Runt/Venus-CBFb-SMMHC FRET ratio 530/480, 1 h. Q01196+Q13951;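 active = mean inhibition across duplicate retests at 20 µM reaching about 50%, limit read from the data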;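 note: inhibitors lower the FRET ratio by blocking Runt binding to CBFb-SMMHC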
RanGTP-Imp inh: inhibitors of RanGTP-importin-beta interaction, primary screen, biochemical, FRET, CFP-Ran, YFP-importin-beta, homogeneous; hit rate 1.1% among 300,000; cell-free CFP-Ran/YFP-importin-beta FRET ratio; inhibition, % (concentration not given with the values);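 active = more than half of the replicate wells show a fall in the fluorescence ratio signal beyond about 16%, limit read from the data, passing the limit was not always enough; inconclusive = exactly half of the replicate wells pass the set limit; inactive = fewer than half of replicates pass the limit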
MEX-5 binding: C. elegans MEX-5 TCR-2 RNA binding activity; Q9XUB2; MEX-5/FITC-TCR2 RNA binding, fluorescence polarization; hits give low values; activity score (negative = inhibition of binding), % at 10 µM; hit rate 0.38% among 300,000; AID 1832;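 active = inhibition past about -25% in most replicates, and total fluorescence under double the plate's negative control median, limit read from the data; inconclusive = replicates evenly split on the limit, or fluorescence at least double controls; inactive = too little inhibition in most replicates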
Target sequence (Q9XUB2 whole entry, looked up): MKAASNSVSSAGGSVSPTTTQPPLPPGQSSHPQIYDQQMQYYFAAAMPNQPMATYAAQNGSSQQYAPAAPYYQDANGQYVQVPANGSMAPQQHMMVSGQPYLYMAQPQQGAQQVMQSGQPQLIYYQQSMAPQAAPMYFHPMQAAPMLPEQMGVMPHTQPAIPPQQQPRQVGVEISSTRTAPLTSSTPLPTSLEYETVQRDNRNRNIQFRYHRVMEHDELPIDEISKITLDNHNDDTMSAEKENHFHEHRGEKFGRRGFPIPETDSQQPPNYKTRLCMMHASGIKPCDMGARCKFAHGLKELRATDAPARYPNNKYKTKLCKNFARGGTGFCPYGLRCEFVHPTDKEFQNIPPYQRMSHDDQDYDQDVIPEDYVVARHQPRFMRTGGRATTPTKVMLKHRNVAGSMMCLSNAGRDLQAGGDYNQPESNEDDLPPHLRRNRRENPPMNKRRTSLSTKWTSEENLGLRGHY
KLK7 zymogen act: activators of human kallikrein-7 zymogen; P49862; purified proKLK7, EDANS-DABCYL substrate fluorescence; 100% is mature enzyme control, 0% vehicle; activation, % at 7 µM; hit rate 0.9% among 370,000;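 active = activation above the mean of all tested compounds plus 3 SD, computed per campaign excluding outliers beyond control limits, cut at about 13% in these data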
Target sequence (P49862 whole entry, looked up): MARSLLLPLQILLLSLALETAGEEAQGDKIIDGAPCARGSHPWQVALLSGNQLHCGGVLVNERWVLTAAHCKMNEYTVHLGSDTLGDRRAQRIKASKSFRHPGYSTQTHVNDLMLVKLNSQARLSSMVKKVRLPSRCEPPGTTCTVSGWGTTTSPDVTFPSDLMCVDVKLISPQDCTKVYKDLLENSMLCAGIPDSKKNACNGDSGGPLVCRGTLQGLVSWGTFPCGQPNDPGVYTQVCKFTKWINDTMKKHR
Runt-CBFb FRET: inhibitors of human RUNX1 Runt domain binding to CBFb; Cerulean-Runt/Venus-CBFb FRET ratio 530/480, 1 h; inhibition, % at 20 µM; hit rate 0.46% among 220,000;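 active = inhibition over about 50% at 20 µM in the single-dose screen, limit read from the data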
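Assay system: Cerulean-tagged RUNX1 Runt domain (FRET donor) fusion protein / Amount: 100 nM each of Venus-CBFb and Cerulean-Runt domain / Medium: Tris buffer pH 7.5 with salts and BSA / Also added: Venus-CBFb 100 nM / Schedule: 1 h complex formation plus 1 h compound treatment, room temperature / Signal: FRET fluorescence / Read-out: loss of energy transfer signal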
Runt-CBFb TRFRET: Runt-CBFb binding inhibition | TR-FRET RUNX1 Runt domain-CBFb binding | hit rate 20% among 480 | shares compounds with Runt-CBFb FRET | inhibition, % at 20 µM | AID 1502; in the data active = inhibition above about 40%
Of the large screens only hits and unclear results are named; the others gave an inactive call (follow-up assays come after a bar, where shown). This is a sample that favours compounds with a hit; in the whole collection about 2.1% have one here.

Cc1cc(C)nc(Sc2nc(Cl)nc(N(c3ccccc3)c3ccccc3)n2)n1	Runt-CBFb FRET 59 | Runt-CBFb TRFRET inactive
O=C(/C=C/[C@H]1O[C@@H](n2ccc(=O)[nH]c2=O)[C@H](O)[C@@H]1O)N1CCN(Cc2ccc(F)cc2)CC1	none (no result: Runt-SMMHC FRET, RanGTP-Imp inh, MEX-5 binding, Runt-CBFb FRET)
Cc1ccc(Nc2cc(C)c3ccc(O)cc3n2)cc1C	none
CS(=O)(=O)C1=NSC2=NC(=O)/C(=C\c3ccc(-c4ccccc4)o3)C(=N)N21	none (no result: RanGTP-Imp inh, MEX-5 binding, KLK7 zymogen act)
O=C(CN(C(=O)CCC(=O)Nc1ccccn1)c1ccc2c(c1)OCO2)NCc1ccc(F)cc1	none (no result: Runt-SMMHC FRET, Runt-CBFb FRET)
Cc1cccc(Nc2nc(N)nc(N)c2N=O)c1	none (no result: Runt-SMMHC FRET, RanGTP-Imp inh, MEX-5 binding, Runt-CBFb FRET)
O=C1OCCN1C(=O)[C@H]1[C@H](c2ccc(F)cc2)C(c2cccc(Cl)c2)=NN1c1ccccc1	none (no result: Runt-SMMHC FRET, RanGTP-Imp inh, MEX-5 binding, Runt-CBFb FRET)
O=C(O)c1ccc(-n2c(-c3cc(-c4ccco4)[nH]n3)n[nH]c2=S)cc1	RanGTP-Imp inh inconclusive, MEX-5 binding -92, Runt-CBFb FRET 53 | Runt-CBFb TRFRET 81
O=C1NCCCC2c3c(cc(Br)c(O)c3Br)OC12N1CCCCC1 (configuration not stated)	Runt-CBFb FRET 50 | Runt-CBFb TRFRET 63
CCn1c(=N)c(S(=O)(=O)c2ccc(C)cc2)cc2c(=O)n3ccccc3nc21	MEX-5 binding inconclusive (no result: Runt-SMMHC FRET, Runt-CBFb FRET)
COc1ccc(-c2csc(C(C)(O)c3cccc(F)c3)n2)cc1OC (configuration not stated)	none (no result: Runt-SMMHC FRET, RanGTP-Imp inh, MEX-5 binding, Runt-CBFb FRET)
O=C1/C(=C/c2ccncc2)SC(=S)N1Nc1ccccc1	Runt-CBFb FRET 50 | Runt-CBFb TRFRET 50
O=c1[nH]c(N/N=C/c2cc3c(cc2[N+](=O)[O-])OCO3)nc2ccccc12	none
CC(=O)N1CCOc2ccc(S(=O)(=O)NC[C@H]3O[C@@H](n4ccc(N)nc4=O)[C@H](O)[C@@H]3O)cc21	none (no result: Runt-SMMHC FRET, RanGTP-Imp inh, MEX-5 binding, Runt-CBFb FRET)
Cc1ccc(S(=O)(=O)NCC(=O)OC(C)C(=O)NCc2ccc3c(c2)OCO3)cc1 (configuration not stated)	none (no result: Runt-SMMHC FRET, RanGTP-Imp inh, MEX-5 binding, Runt-CBFb FRET)
CCC1CCCCN1CCCNC(=O)C1CCN(c2nnc(-n3cccc3)s2)CC1 (configuration not stated)	none (no result: Runt-SMMHC FRET, Runt-CBFb FRET)
c1ccc2c(c1)ncc1cccn12	none
O=C(NC1CCCCN(Cc2ccc(OC(F)(F)F)cc2)C1=O)c1ccc2ccccc2c1 (configuration not stated)	none (no result: Runt-SMMHC FRET, RanGTP-Imp inh, MEX-5 binding, Runt-CBFb FRET)
Fc1ccc(-c2ccnc(=S)[nH]2)cc1	Runt-CBFb FRET 52 | Runt-CBFb TRFRET inactive
CC(C)CC(=O)c1c[nH]c(C(=O)NCC2CCCO2)c1 (configuration not stated)	none
CN1CCc2cccc3c2[C@@H]1Cc1ccc(O)c(O)c1-3	Runt-CBFb FRET 86 (no result: Runt-SMMHC FRET, RanGTP-Imp inh, MEX-5 binding, KLK7 zymogen act) | Runt-CBFb TRFRET 68
CN1C(=O)C(Cl)(Cl)C(=O)c2ccccc21	Runt-CBFb FRET 54 (no result: KLK7 zymogen act) | Runt-CBFb TRFRET inactive
Nc1ncnc(Sc2ncccn2)c1[N+](=O)[O-]	Runt-CBFb FRET 62 | Runt-CBFb TRFRET inactive
Cc1ccc(C2=Nc3ccccc3SC(c3cccc([N+](=O)[O-])c3)C2)cc1 (configuration not stated)	Runt-CBFb FRET 52 | Runt-CBFb TRFRET inactive
Cc1ccc(-n2c(C)nc3c(cnn3-c3ccc(F)cc3)c2=O)cc1C	none
Cc1cc(C)c2c(n1)sc1c(O)cc(=O)[nH]c12	Runt-CBFb FRET 52 | Runt-CBFb TRFRET inactive
COc1ccc(C2=CC(=O)C=CC2=O)cc1	Runt-SMMHC FRET 86, Runt-CBFb FRET 68 (no result: KLK7 zymogen act) | Runt-CBFb TRFRET inactive
Cc1ccc(C(=O)c2sc3nsc(C)c3c2N)cc1	Runt-CBFb FRET 50 | Runt-CBFb TRFRET 44
CC(C)S(=O)(=O)C1=NSC2=NC(=O)/C(=C\c3ccc(-c4cccc(C(=O)O)c4)o3)C(=N)N21	Runt-CBFb FRET 60 (no result: RanGTP-Imp inh, MEX-5 binding) | Runt-CBFb TRFRET inactive
COc1cc(C)c(NC(=O)COc2ccc3c(c2)OCO3)cc1C	none (no result: Runt-SMMHC FRET, Runt-CBFb FRET)
Cc1ccc(NC(=S)N(CCN(C)C)Cc2cccs2)c(C)c1	Runt-CBFb FRET 54 | Runt-CBFb TRFRET inactive
CC(CCc1ccccc1)NC(=O)CCNC(=O)c1ccccc1Cl (configuration not stated)	none (no result: Runt-SMMHC FRET, RanGTP-Imp inh, MEX-5 binding, Runt-CBFb FRET)
CCCCC(=O)Nc1sc2c(c1-c1nc3ccccc3s1)CCN(C(C)=O)C2	none (no result: RanGTP-Imp inh, MEX-5 binding, KLK7 zymogen act)
O=c1c2ccccc2sn1-c1nccs1	Runt-SMMHC FRET 80, Runt-CBFb FRET 50 | Runt-CBFb TRFRET inactive
Cc1ccc(C(=O)Nc2nnc(CC(=O)N/N=C/c3ccc(O)c(O)c3)s2)cc1	none (no result: Runt-SMMHC FRET, Runt-CBFb FRET)
COc1ccc([N+](=O)[O-])cc1NC(=O)CSc1nc(C)cc(C)n1	Runt-CBFb FRET 57 | Runt-CBFb TRFRET inactive
C=CCN1C(=O)/C(=C2/Sc3ccc(OC)cc3N2C)SC1=NCc1ccccc1	Runt-CBFb FRET 51 | Runt-CBFb TRFRET inactive
COc1ccc(Cn2c3nc4ccccc4nc3c3c(=O)n(Cc4ccco4)c(C)nc32)cc1	Runt-CBFb FRET 52 (no result: RanGTP-Imp inh, MEX-5 binding, KLK7 zymogen act) | Runt-CBFb TRFRET inactive
CCOC(=O)c1c(/N=C/c2cc(C)ccc2O)sc2c1CCN(C)C2	Runt-SMMHC FRET 60, RanGTP-Imp inh 56, Runt-CBFb FRET 50 | Runt-CBFb TRFRET inactive
C(=N\Nc1nc2ccccc2[nH]1)/c1ccccc1	none (no result: Runt-SMMHC FRET, Runt-CBFb FRET)
Cn1ccnc1Sc1nc2ccccc2nc1NS(=O)(=O)c1ccccc1	Runt-SMMHC FRET 73, RanGTP-Imp inh inconclusive, Runt-CBFb FRET 61 | Runt-CBFb TRFRET 54
COc1ccc(NC(=O)c2cc(Br)c(Br)s2)cn1	none
COc1ccc(C=NNC(=O)Cc2cc(=O)[nH][nH]2)c(OC)c1	none (no result: Runt-SMMHC FRET, RanGTP-Imp inh, MEX-5 binding, Runt-CBFb FRET)
Cc1ccc2c(c1)sc(C)[n+]2CCCS(=O)(=O)[O-]	Runt-CBFb FRET 58 | Runt-CBFb TRFRET inactive

High-throughput results deposited in PubChem by several laboratories.
